Screens from PubChem.
In the library only some 3.8% were active in any assay of this set; here they are far more common.
RGS4 act – potentiators or activators of RGS4; HEK293 M3R/inducible RGS4, carbachol calcium flux Fluo4; hits give low values; B-score at 10 µM; AID 463111; 0.92% of 310,000 active;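 active means B-score of the integrated calcium signal more than 4 SD below the library mean, with starting fluorescence not abnormally high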;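 further: negative B-score means reduced calcium response which marks RGS4 activation or potentiation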
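Reagent: ECmax carbachol challenge; Test system: M3R-expressing HEK293 line, RGS4 induced by doxycycline; Schedule: overnight RGS4 induction, 30 min dye load 37 °C, 20 min compound RT; Detection: calcium dye Fluo4 fluorescence; Read-out: Agonist-evoked peak-minus-minimum fluorescence over baseline, integrated ratio, B score.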
Lipid droplet – modulators of hepatic lipid droplet formation; AID 1656; inhibition, % at 6.5 µM; 0.4% of 240,000 active; AML12 mouse hepatocytes, oleate lipid droplets, BODIPY imaging;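 active means lipid droplet intensity inhibited by at least 50%, with more than 500 cells counted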
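Assay system: AML12 mouse liver cells | Compound: 6.5 µM single-point dosing | Schedule: Overnight exposure | Technique: Fluorescence imaging, 20x objective, two fields per well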
MrgX1 PAM – human MrgX1 positive allosteric modulation, primary screen. Q96LB2. MrgX1-HEK293, Fluo-4 calcium flux, FDSS; hits give high values. B-score at 10 µM. 0.63% of 310,000 active. AID 588675;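 active means plate-corrected calcium response at least 3 library SD above typical, normal starting fluorescence, not activating the receptor alone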;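 further: compound read alongside a low EC10 to EC30 dose of BAM8-22 agonist; peak minus trough fluorescence over baseline measured at the second addition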
Target sequence (Q96LB2 whole entry, looked up): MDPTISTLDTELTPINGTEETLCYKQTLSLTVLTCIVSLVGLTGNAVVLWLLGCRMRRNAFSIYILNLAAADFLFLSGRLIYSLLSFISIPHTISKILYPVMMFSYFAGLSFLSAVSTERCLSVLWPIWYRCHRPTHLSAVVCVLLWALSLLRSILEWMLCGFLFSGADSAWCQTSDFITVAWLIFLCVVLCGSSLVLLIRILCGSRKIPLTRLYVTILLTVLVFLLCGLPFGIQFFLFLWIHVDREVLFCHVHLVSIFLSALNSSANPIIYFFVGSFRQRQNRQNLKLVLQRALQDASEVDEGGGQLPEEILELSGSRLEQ
MrgX1 antag – antagonists of human MrgX1 receptor | Q96LB2 | MRGX1-HEK293 calcium flux, Fluo-4, BAM8-22 antagonism; hits give low values | B-score at 10 µM | 1.3% of 310,000 active | AID 588676;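 active means calcium-response B-score plate-corrected more than 3 library SD below zero, starting fluorescence within 5 deviations, no agonist response on first addition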;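 further: peak minus trough fluorescence over baseline after final BAM8-22 challenge near maximal dose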
MrgX1 ag – activates human MrgX1 receptor signaling | Q96LB2 | MrgX1-HEK293 cells, Fluo-4 calcium fluorescence, agonist mode; hits give high values | B-score at 10 µM | 0.44% of 310,000 active;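 active means calcium response B-score plate-corrected fluorescence ratio at least 3 library SD, with starting fluorescence B-score inside 5 SD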
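Assay system: MrgX1-expressing HEK293 cells / Amount: fifteen thousand cells per well / Doses: test compound in the initial addition of three / Timing: cells plated overnight, dye loaded 0.5 h 37 °C, 0.5 h room temperature / Technique: kinetic calcium dye fluorescence, Fluo-4 NW / Control set: positive and negative controls per plate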
RGS4 block – human RGS4 inhibition; HEK293 M3R/RGS4 inducible, Fluo-4 calcium flux; hits give high values; triggered by carbachol at its EC20; 0.45% of 310,000 active; AID 463165; B-score at 10 µM; P49798;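 active means B-score, a plate-corrected calcium signal, over three deviations above library mean, with baseline fluorescence within five deviations of library mean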;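 further: RGS4 expression induced by doxycycline in cells with stable M3 receptor; B-score is computed from the integrated fluorescence ratio over baseline after carbachol; higher B-score means a larger calcium signal and so more RGS4 inhibition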
Target sequence (P49798 whole entry, looked up): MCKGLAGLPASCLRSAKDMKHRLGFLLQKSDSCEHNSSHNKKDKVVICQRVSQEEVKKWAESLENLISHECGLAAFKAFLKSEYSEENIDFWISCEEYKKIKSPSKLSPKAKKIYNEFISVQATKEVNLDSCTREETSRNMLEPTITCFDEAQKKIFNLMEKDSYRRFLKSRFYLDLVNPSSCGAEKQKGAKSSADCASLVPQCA
MrgX1 antag conf – human MrgX1 receptor antagonism, re-confirmation screen; remaining BAM8-22 calcium response % of control (hits give low values), % at 10 µM; 19% of 2,300 active; MrgX1-HEK293, BAM8-22 calcium flux, Fluo-4; hits give low values; shares compounds with MrgX1 antag;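 active means remaining agonist calcium response no higher than 100% minus 3 SD of agonist-only control wells, with starting fluorescence near control levels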;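 further: agonist BAM8-22 given at a near maximal EC90 to ECmax level; peak minus minimum fluorescence divided by baseline after agonist addition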
HEK293 Ca flux – activity in parental HEK293 cells lacking MrgX1 | 2% of 4,000 active | shares compounds with MrgX1 antag | fluorescence ratio F(max-min)/F0 at 10 µM | AID 624111 | Fluo-4 calcium fluorescence, FDSS;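 active means duplicate-averaged calcium fluorescence ratio at least three times the standard deviation of buffer wells, a nonspecific response in parental cells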
HEK293 Ca counter – activity in parental HEK293 cells without MrgX1; shares compounds with MrgX1 antag; parental HEK293 calcium flux, Fluo-4 fluorescence ratio; hits give high values; fluorescence ratio F(max-min)/F0 at 10 µM; 0.4% of 4,000 active; AID 624114;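 active means calcium fluorescence ratio, averaged over duplicates, at least 3 SD of the buffer-well ratio, meaning a nonspecific response in receptor-free cells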;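 further: untransfected parental HEK293 lacking MrgX1 used as counterscreen for MrgX1 allosteric activators; fluorescence change taken during the second addition on a kinetic imager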
HEK293 Ca cntr2 – MrgX1 activator counter-screen hit in parental HEK293 cells. shares compounds with MrgX1 antag. Fluo-4 calcium fluorescence (FDSS); hits give high values. fluorescence ratio F(max-min)/F0 at 10 µM. 8.7% of 4,000 active. AID 624115;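 active means calcium fluorescence ratio at least three times the spread of buffer wells, meaning a non-specific response in parental cells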
The depositor's hits bear a star; i = inactive; / = not tested or not shown.

SMILES | RGS4 act | Lipid droplet | MrgX1 PAM | MrgX1 antag | MrgX1 ag | RGS4 block | MrgX1 antag conf | HEK293 Ca flux | HEK293 Ca counter | HEK293 Ca cntr2
COCCn1nnnc1C(c1cccs1)N1CCN2CCCC2C1 (stereo not drawn) | i | -1 | i | i | i | i | / | / | / | /
COc1ccc(NC(=S)N2CCCC(c3nc4ccc(C)cc4[nH]3)C2)c(OC)c1 (stereo not drawn) | i | -22 | i | i | i | i | / | / | / | /
O=C(NCc1nnc(SCC(=O)N2CCN(c3ccccc3)CC2)o1)c1c(F)cccc1F | i | -2 | i | -5.7* | i | i | i | i | i | i
CCCCN1CCNC[C@H]1Cc1ccc(O)cc1 | i | / | i | i | i | i | / | / | / | /
COc1ccc(F)cc1S(=O)(=O)Nc1cc2c3c(c1)CCN3C(=O)CC2 | i | / | i | i | i | i | / | / | / | /
COc1ccc(OCC(=O)N(Cc2ccc(C)o2)C2CCS(=O)(=O)C2)cc1 (stereo not drawn) | i | 6 | i | i | i | i | / | / | / | /
CC(C)CC1=NN(C(=O)c2ccco2)C(O)(C(F)(F)F)C1 (stereo not drawn) | i | 11 | i | i | i | i | / | / | / | /
COCCn1c(=S)[nH]c2cc(OC)c(OC)cc2c1=O | i | 6 | i | -9.1* | i | i | i | i | i | i
O=C(c1cccc(C(F)(F)F)c1)C1CCCN(Cc2cccn2-c2ccccn2)C1 (stereo not drawn) | i | -71 | i | i | i | i | / | / | / | /
Cc1ccc(S(=O)(=O)N2CCCCC2)cc1NC(=O)COC(=O)c1ccccc1F | i | 2 | i | i | i | i | / | / | / | /
Cc1ccc(C(=O)n2nc(C#N)c(C#N)c2N)cc1 | i | 15 | i | i | i | i | / | / | / | /
Cc1ccc(S(=O)(=O)c2c(C)cc(C)[nH]c2=O)cc1 | i | 0 | i | i | i | i | / | / | / | /
Cc1cc(/C=C2\SC(=S)N(C)C2=O)c(C)n1-c1ccc(O)cc1 | i | 6 | i | -11* | i | i | i | i | i | i
CN(c1nc2ccccc2n2c(C3CC3)nnc12)S(=O)(=O)c1ccccc1 | i | -1 | i | i | i | i | / | / | / | /
CC(C)N(Cc1nc(-c2ccc3c(c2)OCO3)no1)Cc1nccn1C | i | -2 | i | i | i | i | / | / | / | /
CC1Cc2ccccc2N1Cc1cc(=O)n2ccsc2n1 (stereo not drawn) | / | 6 | i | i | i | / | / | / | / | /
CCNNC(=O)C(O)(Cc1ccccc1)Cc1ccccc1 | i | -24 | i | i | i | i | / | / | / | /
COc1cccc(OC)c1C(=O)N1CCN(Cc2ccccc2C)CC1 | i | / | i | -4.6* | i | i | i | i | i | i
O=C(CC1CCCCC1)NCCCN1CCOCC1 | i | / | i | i | i | i | / | / | / | /
CCOc1ccccc1N(CC(=O)NC1CCCC1)S(=O)(=O)c1ccc(C)cc1 | i | -27 | i | i | i | i | / | / | / | /
COCCNC(=O)c1ccc(C)cc1C | i | 4 | i | -5.3* | i | i | 73%* | i | i | i
S=C(Nc1ccc(Cl)cc1Cl)Nc1ccccc1Oc1ccccc1 | i | / | i | i | i | i | / | / | / | /
CCCCNc1nc(CC(C)=O)ns1 | i | -2 | i | -6.6* | i | i | i | i | i | i
Cc1nn2c(=O)cc(CSCC(=O)Nc3ccccc3Cl)nc2s1 | i | 11 | i | i | i | i | / | / | / | /
O=C(CSc1nnc(CNC(=O)c2ccccc2)o1)Nc1ccc2c(c1)OCCO2 | i | 8 | i | -5.6* | i | i | i | i | i | i
SMILES | RGS4 act | Lipid droplet | MrgX1 PAM | MrgX1 antag | MrgX1 ag | RGS4 block | MrgX1 antag conf | HEK293 Ca flux | HEK293 Ca counter | HEK293 Ca cntr2
CN(C)C(=O)Nc1ccccc1 | i | -5 | i | i | i | i | / | / | / | /
Cn1c(CCN2CCN(c3ccccn3)CC2)nc2cc(NS(=O)(=O)c3ccc(Cl)cc3)ccc21 | i | -21 | i | i | i | i | / | / | / | /
COc1cc(O)c2c(c1)OC(C)(C)CC2=O | i | -4 | i | -10* | i | i | i | i | i | i
CCC(NC(=O)c1ccccc1NC(=O)c1ccco1)C(=O)O (stereo not drawn) | i | / | i | -7.6* | i | i | i | i | i | i
COc1ccccc1NC(=S)NCCc1c[nH]c2ccccc12 | i | / | i | -5.6* | i | i | i | i | i | i
O=C(Nc1ccccc1F)c1ccc(C(=O)c2ccccc2)cc1 | i | 5 | i | -5.6* | i | i | 84%* | i | i | i
CC1(C)C(C#N)=C(N)OC2=C1C(=O)CCC2 | i | / | i | -5.7* | i | i | i | i | i | i
COc1cccc2cc(C(=O)C3=C(O)C(=O)N(c4cc(C)on4)C3c3cccs3)oc12 (stereo not drawn) | i | -4 | i | -5.1* | i | i | i | i | i | i
O=C(CS(=O)CC(=O)Nc1cccnc1)Nc1ccc(F)cc1 (stereo not drawn) | i | -5 | i | i | i | i | / | / | / | /
NC(=O)CC(NC(=O)Cc1ccc(Cl)cc1)c1ccc(NCc2ccccc2)c([N+](=O)[O-])c1 (stereo not drawn) | i | 3 | i | i | i | i | / | / | / | /
COC(=O)c1sc(-c2ccc(C(C)(C)C)cc2)cc1NC(=O)c1ccccc1C(=O)O | i | 4 | i | -7.1* | i | i | 70%* | i | i | 100*
O=C(NN1CCOCC1)c1ccccc1 | i | 12 | i | i | i | i | / | / | / | /
